Compound activity from PubChem.
FID counter = compounds displacing fluorescent DNA intercalator, primary screen, artefact control for HCV NS3 helicase inhibitor project, biochemical, FID fluorescence; DNA fluorescent intercalator displacement; inhibition, % at 7.9 µM; 290,000 tested, 0.17% active; in the data active = inhibition above about 37%;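 also: higher means more ethidium bromide displaced from hairpin DNA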
HSP90 refold inh = HSP90 inhibitors, primary screen, cell lysate, luminescence | inhibition, % at 5.6 µM | Rabbit reticulocyte lysate, luciferase refolding luminescence, 3 h | Heat shock protein HSP 90 (rabbit reticulocyte lysate; luciferase refolding) | 290,000 tested, 0.91% active;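 active = inhibition above the screen-wide mean plus 3 SD, computed separately per campaign, cut at about 16% in these data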;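 also: inhibitors lower the luminescence because luciferase stays unfolded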
HSF1 activator = HSF-1 activators, primary screen, NIH3T3-HGL cells, MG132 stress, luminescence, single point; NIH3T3-HGL HSF-1 luciferase reporter, 8 h; 100% = twice DMSO control signal; AID 504408, 2011; 300,000 tested, 1.7% active; activation, % at 9 µM;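 active = mean replicate activation of at least 50% with a set share of replicates each reaching 50%; inconclusive = only one of those two conditions met; inactive = mean below 50% and too few replicates reaching it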
HCV core dimer = inhibitors of HCV core protein dimerization, primary screen, biochemical, TR-FRET, high-throughput; AID 1899, 2009; 300,000 tested, 0.33% active; TR-FRET GST/Flag-core106 dimerization, 1536-well; inhibition, % at 5 µM;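 active = inhibition above the mean of all tested compounds plus 3 SD, set per screening campaign, cut at about 45% in these data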
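Test system: GST/Flag-tagged HCV core106 proteins; Medium: KF-containing HEPES buffer, pH 7.45, DTT, CHAPS, BSA; Times: compound-protein-antibody incubation 4 h at 22.5 °C; Detection: TR-FRET 671 and 617 nm emission; Benchmarks: wells lacking GST-core106 and wells with excess unlabelled core106.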
HCV NS3 hel inh = inhibitors of HCV NS3 helicase, primary screen, biochemical, Cy5 molecular beacon fluorescence; 290,000 tested, 0.56% active; AID 1800, 2009; inhibition, % at 10.9 µM; NS3 helicase DNA unwinding; Hepatitis C virus NS3 helicase;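 active = inhibition above the mean of all tested compounds plus 3 SD, set per campaign, cut at about 35% in these data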
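Assay system – hepatitis C virus NS3 helicase domain fragment enzyme · Buffer or medium – MOPS pH 6.5, MgCl2, DTT, Tween20, BSA · Reagent – Cy5/quencher beacon DNA duplex and ATP to start · Compound – single 10.9 µM dose · Timing – 1 h at 25 °C · Technique – Cy5 beacon fluorescence read at start and 1 h · Measure – % inhibition of unwinding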
HSF1 inh = HSF1 inhibitors in luciferase reporter cells, primary screen, cell-based, NIH3T3, luminescence; NIH3T3-HGL HSE-luciferase, MG132-induced, luminescence 8 h; stronger effect = lower value; activity change, negative = inhibition, % at 7.5 µM (by protocol); 300,000 tested, 0.77% active;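 active = more than half of replicate wells show activity change below -50%, luminescence cut by over half; inconclusive = some wells, but at most half, below -50%; inactive = no replicate well below -50%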;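 also: luciferase reports HSF-1 transcriptional activity via heat shock element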
HSP90 confirm = HSP90 inhibitors, confirmation, cell lysate, luminescence; shares compounds with HSP90 refold inh; rabbit reticulocyte lysate, luciferase refolding luminescence, 3 h; inhibition, % at 5.9 µM; 2,300 tested, 64% active; in the data active = inhibition above about 18%
luciferase ctr = firefly luciferase inhibitors, HSP90 counter-screen, confirmation, artefact control for HSP90 inhibitor project, biochemical, luminescence, triplicate. shares compounds with HSP90 refold inh. AID 1847, 2009. purified native firefly luciferase. inhibition, % at 5.9 µM. 2,300 tested, 48% active;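 active = inhibition above the mean inhibition of all tested sample wells plus 3 SD, cut at about 10% in these data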
Target sequence (P08659 whole entry, looked up): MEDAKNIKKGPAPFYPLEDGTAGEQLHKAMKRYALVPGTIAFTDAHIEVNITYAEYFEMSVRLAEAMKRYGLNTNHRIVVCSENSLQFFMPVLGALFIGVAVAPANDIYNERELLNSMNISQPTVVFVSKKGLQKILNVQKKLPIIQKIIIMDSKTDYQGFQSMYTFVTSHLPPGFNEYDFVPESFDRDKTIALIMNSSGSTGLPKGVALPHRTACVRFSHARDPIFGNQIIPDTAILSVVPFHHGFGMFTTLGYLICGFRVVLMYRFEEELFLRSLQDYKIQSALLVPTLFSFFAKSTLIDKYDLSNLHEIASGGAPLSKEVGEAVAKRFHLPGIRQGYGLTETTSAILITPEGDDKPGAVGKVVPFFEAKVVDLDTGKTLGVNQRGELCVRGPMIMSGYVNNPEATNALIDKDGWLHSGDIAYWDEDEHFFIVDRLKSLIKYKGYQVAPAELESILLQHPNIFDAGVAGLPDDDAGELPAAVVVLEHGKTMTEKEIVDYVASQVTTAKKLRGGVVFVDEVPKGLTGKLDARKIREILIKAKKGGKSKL
Numbers stand for hits. Only some compounds are listed: those with a hit (about 3.9% of all), similar ones and a draw of the others.

Screening CCN(CC)S(=O)(=O)c1ccc(C)c(NC(=O)CN(C)C)c1 returned FID counter inactive, HSP90 refold inh 48.8, HSF1 activator inactive, HCV core dimer inactive, HCV NS3 hel inh inactive, HSF1 inh inactive, HSP90 confirm inactive and luciferase ctr inactive.
`Cc1cc(C(=O)COC(=O)c2ccncc2)c(C)n1Cc1ccco1` gave FID counter inactive, HSP90 refold inh 26, HSF1 activator inactive, HCV core dimer inactive, HCV NS3 hel inh inactive, HSF1 inh inactive, HSP90 confirm 41 and luciferase ctr 75.
`CCOC(=O)N1CCC(N2C(=O)c3ccccc3C2Nc2ccc3c(C)cc(=O)oc3c2)CC1` (stereo unspecified) gave FID counter inactive, HSP90 refold inh 18.2, HSF1 activator inactive, HCV core dimer inactive, HCV NS3 hel inh inactive, HSF1 inh inactive, HSP90 confirm inactive and luciferase ctr inactive.
For Cc1ccc(NC(=O)C(C)N2C(=O)c3ccccc3C2=O)c(C)c1 (stereo unspecified) the results were FID counter inactive, HSP90 refold inh inactive, HSF1 activator inactive, HCV core dimer inactive, HCV NS3 hel inh inactive and HSF1 inh inactive.
For CCC(C)NC(=O)c1cn(CC)c2cc(N3CCN(C(=O)c4ccco4)CC3)c(F)cc2c1=O (stereo unspecified) the results were FID counter inactive, HSP90 refold inh inactive, HSF1 activator inactive, HCV core dimer inactive, HCV NS3 hel inh inactive and HSF1 inh inactive.
Cc1ccc2c(ccc(=S)n2C)c1 was read as FID counter inactive, HSP90 refold inh inactive, HSF1 activator inactive, HCV core dimer inactive, HCV NS3 hel inh inactive and HSF1 inh inactive.
For CC(C)Oc1cccc(OCCN2C(=O)c3ccccc3C2=O)c1 the results were FID counter inactive, HSP90 refold inh inactive, HSF1 activator inactive, HCV core dimer inactive, HCV NS3 hel inh inactive and HSF1 inh inactive.
`Cc1cc(=O)n(-c2ccc(C(=O)O)cc2)[nH]1` gave FID counter inactive, HSP90 refold inh inactive, HSF1 activator inactive, HCV core dimer inactive, HCV NS3 hel inh inactive and HSF1 inh inactive.
For O=C(NCCCn1ccnc1)c1ccc(C(F)(F)F)cc1 the results were FID counter inactive, HSP90 refold inh inactive, HSF1 activator inactive, HCV core dimer inactive, HCV NS3 hel inh inactive and HSF1 inh inactive.
`CCCOc1cccc(C(=O)Nc2ccc3c(c2)OCCO3)c1` gave FID counter inactive, HSP90 refold inh 21, HSF1 activator inactive, HCV core dimer inactive, HCV NS3 hel inh inactive, HSF1 inh inactive, HSP90 confirm 40 and luciferase ctr 25.
Cc1ccccc1-c1cc2c(nn1)-c1ccccc1C2=O was read as FID counter inactive, HSP90 refold inh 74.2, HSF1 activator inactive, HCV core dimer inactive, HCV NS3 hel inh inactive, HSF1 inh inactive, HSP90 confirm inactive and luciferase ctr inactive.
Screening O=C1c2cc(F)ccc2-n2c1nc1ccccc1c2=O returned FID counter inactive, HSP90 refold inh 72.8, HSF1 activator inactive, HCV core dimer inactive, HCV NS3 hel inh inactive, HSF1 inh inactive, HSP90 confirm 68.1 and luciferase ctr inactive.
Screening O=C(N/N=C/c1ccccc1C(=O)O)c1ccc(COc2cccc3cccnc23)cc1 returned FID counter inactive, HSP90 refold inh inactive, HSF1 activator inactive, HCV core dimer inactive, HCV NS3 hel inh inactive and HSF1 inh inactive.
Screening Cc1c([N+](=O)[O-])cc(C(=O)Oc2cccc(C(=S)N3CCOCC3)c2)cc1[N+](=O)[O-] returned FID counter inactive, HSP90 refold inh inactive, HSF1 activator inactive, HCV core dimer inactive, HCV NS3 hel inh inactive and HSF1 inh inactive.
For CCN(CC)C(=O)CSc1nnc([C@@H](N)Cc2ccccc2)o1 the results were HSF1 activator inactive, HCV core dimer inactive and HSF1 inh inactive.
For CN=Cc1sc2ccccc2c1O the results were FID counter inactive, HSP90 refold inh 34, HSF1 activator inactive, HCV core dimer inactive, HCV NS3 hel inh inactive, HSF1 inh inactive, HSP90 confirm inactive and luciferase ctr inactive.
`N#CCCN(C(=O)COC(=O)c1cc(S(=O)(=O)N2CCOCC2)ccc1Cl)c1ccc(F)cc1` gave HSF1 activator inactive, HCV core dimer inactive and HSF1 inh inactive.
`Cc1ccc(C(=O)NNC(=O)CSc2nnc(-c3ccccc3)n2Cc2ccccc2)cc1` gave FID counter inactive, HSP90 refold inh inactive, HSF1 activator inactive, HCV core dimer inactive, HCV NS3 hel inh inactive and HSF1 inh inactive.
O=C(O)c1cccc(-c2nnn(Cc3ccccc3Cl)n2)c1 was read as FID counter inactive, HSP90 refold inh 59.3, HSF1 activator inactive, HCV core dimer inactive, HCV NS3 hel inh inactive, HSF1 inh inactive, HSP90 confirm 76.7 and luciferase ctr 81.1.
`CC(C)C(=O)Nc1ccc(-c2nc3cccnc3o2)cc1` gave FID counter inactive, HSP90 refold inh 26, HSF1 activator inactive, HCV core dimer inactive, HCV NS3 hel inh inactive, HSF1 inh inactive, HSP90 confirm 30 and luciferase ctr inactive.
Screening COC(=O)c1ccccc1OCCCOc1ccc(C)cc1OC returned FID counter inactive, HSP90 refold inh 94.4, HSF1 activator inactive, HCV core dimer inactive, HCV NS3 hel inh inactive, HSF1 inh inactive, HSP90 confirm 100.1 and luciferase ctr inactive.
`COc1cccc(C(=O)Nc2ccc3ccccc3c2)c1` gave FID counter inactive, HSP90 refold inh 18, HSF1 activator inactive, HCV core dimer inactive, HCV NS3 hel inh inactive, HSF1 inh inactive, HSP90 confirm 46 and luciferase ctr 37.
For CCOc1ccc(C(=O)Nc2cc(C)ccn2)cc1 the results were FID counter inactive, HSP90 refold inh 50, HSF1 activator inactive, HCV core dimer inactive, HCV NS3 hel inh inactive, HSF1 inh inactive, HSP90 confirm 75 and luciferase ctr 58.
For CCSc1ccc2nnc(-c3ccc(F)cc3)n2n1 the results were FID counter inactive, HSP90 refold inh 88.3, HSF1 activator inactive, HCV core dimer inactive, HCV NS3 hel inh inactive, HSF1 inh inactive, HSP90 confirm inactive and luciferase ctr inactive.
